# Experimental data gathered from unrelated publications.
# Protocols differ between the studies behind these lines.
# Target: 5-hydroxytryptamine receptor 7 (HTR7, Homo sapiens, UniProt P34969)
# Concentration: 10 µM
Compound,read-out,technique,inhibition [%]
COc1cc2c3c(c1OC)-c1cc4c(cc1CC3N(C)CC2c1ccccc1)OCO4 (stereo not drawn),ligand displacement,radioligand,< 50
CCCNc1nc2ccccc2n1Cc1ccc(Cl)cc1,ligand displacement,,13.5
CCN(CC)c1ccc(C2Nc3ccc(C(=O)c4ccccc4)cc3NC3=C2C(=O)CC(C)(C)C3)cc1 (stereo not drawn),ligand displacement,radioligand,4
COc1cc(NC(C)=O)c(Cl)cc1C(=O)Nc1nccs1,ligand displacement,radioligand,-7.7
C[C@@H](c1cccc(C#N)c1)n1cc(Cl)cc(C(N)=O)c1=N,ligand displacement,,4.17
COc1cc2c3c(c1OC)-c1cc4c(cc1CC3N(C)CC2)OCO4 (racemic),ligand displacement,radioligand,96.7
CC(C)(C)OC(=O)N1CCCC1CNC1CCC(c2cc(F)ccc2F)(S(=O)(=O)c2ccc(Cl)cc2)CC1 (stereo not drawn),cell-free assay,,70.7
N#Cc1cc(Cn2c(N3CCCC3)nc3ccccc32)ccc1F,ligand displacement,,-11.2
Oc1cccc(Nc2nc(-c3ccc(F)cc3F)cs2)c1,ligand displacement,radioligand,-31.9
